Assay results of several laboratories.
Protein phosphatase methylesterase 1: Protein phosphatase methylesterase 1 (Homo sapiens, UniProt Q9Y570)
SLC22A11: Solute carrier family 22 member 11 (SLC22A11, Homo sapiens, UniProt Q9NSA0)
ADRA2A: Alpha-2A adrenergic receptor (ADRA2A, Homo sapiens, UniProt P08913)
CA1: Carbonic anhydrase 1 (CA1, Homo sapiens, UniProt P00915)

CCOC(=O)c1ccc(OC(=O)CCCCCN=C(N)N)cc1  IC50 (Tryptase gamma (Homo sapiens, UniProt Q9NRR2); enzyme activity, inhibitor): 1.99 µM
O=C(CP(=O)(Oc1ccccc1)Oc1ccccc1)N/N=C/c1ccncc1Br  IC50 (Protein phosphatase methylesterase 1; enzyme activity, inhibitor; lysate): 7 µM
N#Cc1c(Cl)c(Cl)c(Cl)c(C#N)c1Cl  IC50 (SLC22A11; transporter uptake, inhibitor): 7.3 µM
COc1cc2c(cc1OC)CN(CCc1ccc(NC(=O)c3cccc4c(=O)c5cccc(OC)c5[nH]c34)cc1)CC2  Ki (ADRA2A; cell-free assay): 1.37 µM
CC(C)C[C@H]1C(=O)N2CCC[C@H]2[C@]2(O)O[C@](NC(=O)[C@@H]3C=C4c5cccc6[nH]c(Br)c(c56)C[C@H]4N(C)C3)(C(C)C)C(=O)N12  IC50 (Synaptic vesicular amine transporter (SLC18A2, Homo sapiens, UniProt Q05940); transporter uptake, inhibitor): 4.85 µM
C[CH2][Hg][S]c1ccccc1C(=O)[O-].[Na+]  IC50 (SLC22A11; transporter uptake, inhibitor): 5 µM
CC(=O)c1c(C)c2cnc(Nc3ccc(C4CCN(CCS(C)(=O)=O)CC4)cn3)nc2n(C2CCCC2)c1=O  IC50 (Cytochrome P450 2C19 (CYP2C19, Homo sapiens, UniProt P33261); enzyme activity, inhibitor; human, liver microsomes): > 10 µM
O=C(Nc1ccc(C(F)(F)F)cc1)Nc1ccc2c(c1)C=CCP(=O)(O)O2  Ki (CA1; enzyme activity, inhibitor, stopped-flow): > 10 µM
NC(=S)N/N=C1/c2ccccc2[C@@H]2[C@H]1[C@@H](c1ccoc1)[C@H](C(=O)c1ccco1)[C@H]2c1ccoc1  IC50 (Carbonic anhydrase 2 (CA2, Homo sapiens, UniProt P00918); enzyme activity, inhibitor, absorbance): 0.748 µM
O=C(Nc1ccc2c(c1)C=CCP(=O)(O)O2)c1ccc2ccccc2c1  Ki (CA1; enzyme activity, inhibitor, stopped-flow): > 10 µM
CC[C@H](C)[C@H](NC(=O)[C@H](CCCCNC(=O)CN(CCNC(=O)CN(CCNC(=O)CN(CCNC(=O)CN(CCNC(=O)[C@H](CCCNC(=N)N)NC(C)=O)C(=O)Cn1ccc(N)nc1=O)C(=O)Cn1cnc2c(=O)[nH]c(N)nc21)C(=O)Cn1cnc2c(=O)[nH]c(N)nc21)C(=O)Cn1ccc(N)nc1=O)NC(=O)[C@H](C)NC(=O)[C@H](CCCNC(=N)N)NC(=O)[C@H](CCCCN)NC(=O)[C@H](CCC(N)=O)NC(=O)[C@H](CCC(N)=O)NC(=O)[C@H](CC(N)=O)NC(=O)[C@@H](NC(=O)[C@H](CC(C)C)NC(=O)[C@H](CC(N)=O)NC(=O)[C@@H]1CCCN1C(=O)[C@H](CC(=O)O)NC(=O)[C@H](CC(C)C)NC(=O)[C@H](C)NC(=O)[C@H](CS)NC(=O)[C@H](CCCC(=O)NCCN(CC(=O)NCCN(CC(=O)NCCN(CC(=O)NCCN(CC(N)=O)C(=O)Cn1cnc2c(=O)[nH]c(N)nc21)C(=O)Cn1ccc(N)nc1=O)C(=O)Cn1ccc(N)nc1=O)C(=O)Cn1cnc2c(=O)[nH]c(N)nc21)NC(=O)[C@H](Cc1c[nH]c2ccccc12)NC(=O)[C@H](Cc1ccc(O)cc1)NC(=O)[C@H](CCCNC(=N)N)NC(=O)[C@H](CC(N)=O)NC(=O)[C@H](CCCNC(=N)N)NC(=O)[C@H](CC1CCCCC1)NC(=O)[C@H](CCC(=O)O)NC(=O)[C@H](CCCCN)NC(=O)[C@H](CO)NC(=O)[C@H](Cc1ccccc1)NC(C)=O)[C@@H](C)O)C(=O)N[C@@H](CCCNC(=N)N)C(=O)N[C@@H](CO)C(=O)N[C@H](C(=O)N[C@@H](Cc1ccc(O)cc1)C(=O)N[C@@H](CCC(=O)O)C(=O)N[C@@H](CCC(=O)O)C(N)=O)[C@@H](C)CC  Kd (Receptor tyrosine-protein kinase erbB-2 (ERBB2, Homo sapiens, UniProt P04626); binding, SPR): 0.00058 µM
O=C(Nc1cccc(F)c1)Nc1ccc2c(c1)C=CCP(=O)(O)O2  Ki (CA1; enzyme activity, inhibitor, stopped-flow): > 10 µM
CCCCC1CNC2CCc3ccc(OC)cc3C12 (racemic)  Ki (ADRA2A; ligand displacement, radioligand): 0.26 µM
O=C(Nc1ccc2c(c1)C=CCP(=O)(O)O2)Nc1ccccc1Br  Ki (CA1; enzyme activity, inhibitor, stopped-flow): > 10 µM
O=P(Oc1ccccc1)(Oc1ccccc1)C(NCc1cncc2ccccc12)c1ccc(O)cc1 (stereo not drawn)  IC50 (Protein phosphatase methylesterase 1; enzyme activity, inhibitor; lysate): 15.5 µM
